pEC50, pIC50: −log10 of the molar value. Active and inactive are the calls of the source. The rule behind the calls is not given here.
What was measured:
Plasmodium falciparum [1] = assay: Binding affinity to Plasmodium falciparum PFI0875w at 2.5 mM by LC/MS/MS analysis
Outline: (§1)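 P. falciparum parasite lysate was incubated with agarose-immobilized inhibitor and washed extensively. Retained proteins were eluted with urea, resolved by SDS-PAGE and identified by LC/MS/MS. In a competition arm, free inhibitor (2.5 mM) was added to the lysate before incubation with the beads under identical conditions.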

Plasmodium falciparum [2] = assay: Binding affinity to Plasmodium falciparum PFC0720w at 2.5 mM by LC/MS/MS analysis; outline: as §1
Plasmodium falciparum [3] = assay: Binding affinity to Plasmodium falciparum PFL0185c at 2.5 mM by LC/MS/MS analysis; outline: as §1
Plasmodium falciparum [4] = assay: Antimicrobial activity against Plasmodium falciparum schizonts infected in human erythrocytes assessed as minimal effect on parasite cell cycle at 450 nM treated 36 hrs after release of ring stage by microscopy
Plasmodium falciparum [5] = assay: Antiplasmodial activity against chloroquine-resistant Plasmodium falciparum W2 after 72 hrs by SYBR green assay; type: functional, organism-based; conditions: W2, 72 h
Outline: (§2)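 Parasites grown in human O+ erythrocytes in RPMI with human serum and albumax. For the assay, serially diluted compounds were added to screening medium (RPMI, 4.16 mg/ml albumax) at 2.5% hematocrit and 0.3% parasitemia, then incubated 72 h in 93% N2/4% CO2/3% O2. DMSO served as baseline and uninfected erythrocytes as background. SYBR Green fluorescence was read at 520 nm to give EC50.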

Plasmodium falciparum [6] = assay: Binding affinity to Plasmodium falciparum PF14_0439 at 2.5 mM by LC/MS/MS analysis; outline: as §1
Plasmodium falciparum [7] = assay: Binding affinity to Plasmodium falciparum PF14_0541 at 2.5 mM by LC/MS/MS analysis; outline: as §1
Plasmodium falciparum [8] = assay: Binding affinity to Plasmodium falciparum PFL1170w at 2.5 mM by LC/MS/MS analysis; outline: as §1
Plasmodium falciparum [9] = assay: Antiplasmodial activity against multidrug-resistant Plasmodium falciparum FCB after 72 hrs by SYBR green assay; type: functional, organism-based; outline: as §2
Plasmodium falciparum [10] = assay: Binding affinity to Plasmodium falciparum PF11_0191 at 2.5 mM by LC/MS/MS analysis; outline: as §1
Plasmodium falciparum [11] = assay: Binding affinity to Plasmodium falciparum PFI1680w at 2.5 mM by LC/MS/MS analysis; outline: as §1
Plasmodium falciparum [12] = assay: Antiplasmodial activity against multidrug-resistant Plasmodium falciparum Dd2 after 72 hrs by SYBR green assay; type: functional, organism-based; conditions: Dd2, 72 h; outline: as §2
Plasmodium falciparum [13] = assay: Binding affinity to Plasmodium falciparum PF14_0102 at 2.5 mM by LC/MS/MS analysis; outline: as §1
[14] = Cytotoxicity against human HeLa cells after 72 hrs by Cell Titer Glo assay; type: cell-based; conditions: read-out: ED50
Outline: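 Cells were seeded at 250 per well in DMEM with 5% FBS in 1,536-well plates, and compound was added the next day. Culture ran 72 h, matching the parasite proliferation assay. Viability was read by Cell Titer Glo luminescence, and EC50 was derived.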

Plasmodium falciparum [15] = assay: Binding affinity to Plasmodium falciparum PF13_0304 at 2.5 mM by LC/MS/MS analysis; outline: as §1
Plasmodium falciparum [16] = assay: Binding affinity to Plasmodium falciparum PF14_0186 at 2.5 mM by LC/MS/MS analysis; outline: as §1
Toxoplasma gondii [17] = assay: Antimicrobial activity against Toxoplasma gondii […] infected in african green monkey BSC1 cells assessed as parasite invasion at 25 uM after 48 hrs by microscopy relative to control; type: functional, BSC-1
[18] = Cytotoxicity against human HuH7 cells after 72 hrs by Cell Titer Glo assay; type: cell-based, Huh-7; conditions: read-out: ED50
Outline: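 Cells seeded at 250 per well in DMEM with 5% fetal bovine serum. Compound added the next day, followed by 72 h culture to match the parasite proliferation assay. Viability read by Cell Titer Glo luminescence.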

[19] = Inhibition of GST-fused Plasmodium falciparum recombinant CDPK1 expressed in Escherichia coli Rosetta 2 assessed as inhibition of [gamma-33P]ATP incorporation into substrate peptide by scintillation counting
Plasmodium falciparum [20] = assay: Antimicrobial activity against Plasmodium falciparum 3D7 schizonts infected in human erythrocytes assessed as effect on parasitemia at 225 to 450 nM after 32 hrs by microscopy
Plasmodium falciparum [21] = assay: Binding affinity to Plasmodium falciparum CDPK1 at 2.5 mM by LC/MS/MS analysis; outline: as §1
Plasmodium falciparum [22] = assay: Antimicrobial activity against Plasmodium falciparum 3D7 infected in human erythrocytes after 48 hrs by microscopy
Plasmodium falciparum [23] = assay: Binding affinity to Plasmodium falciparum PF14_0393 at 2.5 mM by LC/MS/MS analysis; outline: as §1
Plasmodium falciparum [24] = assay: Binding affinity to Plasmodium falciparum PF10_0268 at 2.5 mM by LC/MS/MS analysis; outline: as §1
Plasmodium falciparum [25] = assay: Binding affinity to Plasmodium falciparum PFI0180w at 2.5 mM by LC/MS/MS analysis; outline: as §1
Plasmodium falciparum [26] = assay: Binding affinity to Plasmodium falciparum PF10_0363 at 2.5 mM by LC/MS/MS analysis; outline: as §1
Plasmodium falciparum [27] = assay: Binding affinity to Plasmodium falciparum PF14_0075 at 2.5 mM by LC/MS/MS analysis; outline: as §1
Plasmodium falciparum [28] = assay: Binding affinity to Plasmodium falciparum PF11_0351 at 2.5 mM by LC/MS/MS analysis; outline: as §1
Toxoplasma gondii [29] = assay: Antimicrobial activity against Toxoplasma gondii […] infected in african green monkey BSC1 cells assessed as parasite invasion at 12.5 uM after 48 hrs by microscopy relative to control; type: functional, BSC-1
Toxoplasma gondii [30] = assay: Antimicrobial activity against Toxoplasma gondii […] infected in african green monkey BSC1 cells assessed as parasite invasion at 6.25 uM after 48 hrs by microscopy relative to control; type: functional, BSC-1
Plasmodium falciparum [31] = assay: Binding affinity to Plasmodium falciparum PF13_0116 at 2.5 mM by LC/MS/MS analysis; outline: as §1
Toxoplasma gondii [32] = assay: Antimicrobial activity against Toxoplasma gondii […] infected in african green monkey BSC1 cells assessed as parasite invasion at 50 uM after 90 mins by microscopy relative to control
Plasmodium falciparum [33] = assay: Binding affinity to Plasmodium falciparum PF08_0003 at 2.5 mM by LC/MS/MS analysis; outline: as §1
Plasmodium falciparum [34] = assay: Binding affinity to Plasmodium falciparum PF13_0238 at 2.5 mM by LC/MS/MS analysis; outline: as §1
Plasmodium falciparum [35] = assay: Binding affinity to Plasmodium falciparum PFE1155c at 2.5 mM by LC/MS/MS analysis; outline: as §1
Toxoplasma gondii [36] = assay: Antimicrobial activity against Toxoplasma gondii […] infected in african green monkey BSC1 cells assessed as parasite invasion at 100 uM after 90 mins by microscopy relative to control
Toxoplasma gondii [37] = assay: Antimicrobial activity against Toxoplasma gondii […] infected in african green monkey BSC1 cells assessed as inhibition of parasite invasion at 1.56 uM after 48 hrs by microscopy relative to control; type: functional, organism-based; conditions: BSC-1
[38] = Inhibition of GST-fused Plasmodium falciparum recombinant CDPK5 expressed in Escherichia coli Rosetta 2 assessed as inhibition of [gamma-33P]ATP incorporation into substrate peptide by scintillation counting

N[C@H]1CC[C@H](Nc2nc(Nc3ccc(C(=O)N4CCCCC4)cc3)c3ncn(-c4cccc(F)c4)c3n2)CC1 [PURFALCAMINE]
Activity (Plasmodium falciparum [1]): inactive | Activity (Plasmodium falciparum [2]): inactive | Activity (Plasmodium falciparum [3]): inactive | Activity (Plasmodium falciparum [4]): Active | pEC50 (Plasmodium falciparum [5]): 6.75 | Activity (Plasmodium falciparum [6]): inactive | Activity (Plasmodium falciparum [7]): inactive | Activity (Plasmodium falciparum [8]): inactive | pEC50 (Plasmodium falciparum [9]): 6.77 | Activity (Plasmodium falciparum [10]): inactive | Activity (Plasmodium falciparum [11]): inactive | pEC50 (Plasmodium falciparum [12]): 6.59 | Activity (Plasmodium falciparum [13]): inactive | CC50 at 72 h [14]: 7030 nM | Activity (Plasmodium falciparum [15]): inactive | Activity (Plasmodium falciparum [16]): inactive | Activity (Toxoplasma gondii [17]): <=20% | CC50 at 72 h [18]: 5480 nM | pIC50 [19]: 7.77 | inhibition (Plasmodium falciparum [20]): inactive | Activity (Plasmodium falciparum [21]): Active | EC90 (Plasmodium falciparum [22]; Plasmodium falciparum 3D7): 414 nM | pEC50 (Plasmodium falciparum [22]; Plasmodium falciparum 3D7, 48 h): 6.64 | Activity (Plasmodium falciparum [23]): inactive | Activity (Plasmodium falciparum [24]): inactive | Activity (Plasmodium falciparum [25]): inactive | Activity (Plasmodium falciparum [26]): inactive | Activity (Plasmodium falciparum [27]): inactive | Activity (Plasmodium falciparum [28]): inactive | Activity (Toxoplasma gondii [29]): 20% | Activity (Toxoplasma gondii [30]): 20% | Activity (Plasmodium falciparum [31]): inactive | Activity (Toxoplasma gondii [32]): <=20% | Activity (Plasmodium falciparum [33]): inactive | Activity (Plasmodium falciparum [34]): inactive | Activity (Plasmodium falciparum [35]): inactive | Activity (Toxoplasma gondii [36]): <=20% | inhibition (Toxoplasma gondii [37]): inactive | pIC50 [38]: < 5.46

Reference: ChEMBL document CHEMBL1212705, “Gene expression signatures and small-molecule compounds link a protein kinase to Plasmodium falciparum motility” (Nat Chem Biol, 2008)
